Reference: the RNAGym collection of RNA variant scans (doi:10.1126/science.aae0568)
Variants at the floor of the assay were thinned out.

B1: tRNA (parent)
chain: GUUCCGUUGGCGUAAUGGUAACGCGUCUCCCUCCUAAGGAGAAGACUGCGGGUUCGAGUCCCGUACGGAACG

Variants of: B1
Assay: yeast fitness relative to wild type (ratio to wild type); higher = fitter; tRNA-Arg(CCU), competitive growth, 37 C, YPD
In short: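 For this measurement, the tRNA-Arg(CCU) gene was varied by chemical synthesis at a 3% per-site mutation rate across 69 sites, and each variant was placed at the native genomic locus in Saccharomyces cerevisiae. The pooled strains went through a 24-hour competition in YPD at 37°C in six parallel replicates, with amplicons from start and end populations read by 100-nucleotide paired-end sequencing. Darwinian fitness relative to wild type followed from the change in each genotype's frequency. Genotypes needed ≥ 100 starting reads, and estimates < 0.5 were set to 0.5.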

Row | Variant | yeast fitness
1 | GUUGCGUCGGCGUAAUGGUAACGCGUCUCCCUCCUAAGGAGAAGACUGAGGGUUCGAGUCCCGUACGGAACG | ≤ 0.5
2 | GUUCCGUUGGCGUAAUGGUAACGCGUGUCCCUCCUAAGGAGGAGACUGCGGGUUCGAGUCCCGUACGGUACG | ≤ 0.5
3 | GUUCCCUUGGCGUAAUAGUAACGCGUCUCUCUCCUAAGGAGCAGACUGCGGGUUCGAGUCCCGUACGGAACG | 0.63
4 | GUUCCGUUGGCGUAAUGGUAACGGGUCUGCCUCCUAAGGAGAAGACUGCGGGUUCGAGUCCCGUACAGAACG | 0.57
5 | GUUCCGUUGGCGUAAUGAUAACGCGUCUCCCUCCUAAGGAGUAGACUGCGGGUUCGAGUCCCGUACGGAACG | 0.683
6 | GUUCCGUUCGCGUAAUGGUAACACGUCUCCCUCUUAAGGAGAAGACUGCGGGUUCGAGUCCCGUAGGGAACG | ≤ 0.5
7 | GUUCGGUUGGCGUCAUGGUAACGCGUCUACGUCCUAAGGAGAAGACUGCGGGUACGAGUCCCGUACGGAACG | 0.638
8 | GUUCCGUUGGCGUGAUGGUAACGCGUCUCCCUCCUAAGGCGAAGACUGCGGGUUCGAGUCCCGUACGGAACG | 1
9 | GUUCCGUUGGCGUAAUGGUAACGCGUCUCCCUCCUAAGGAGAAGACGGCGGGUUCGAGUGCAGUGCGGAACG | ≤ 0.5
10 | GUUCCGUUGGCGUAAUGGUAACGCGUCUCCCUCCUAAGGAAAAGACUGCGGGUUCGAGUCCCGUACGGUACG | 0.914
11 | GUUCCGUUGGCGUAAUGGUAACGCGUCUCCCUCCUAAGGAGAGGACUGCGGGUUCGCGUGCCGUACGGAACG | ≤ 0.5
12 | GUUCCGUUGGCGUAAUGGUAACGCGUAUCCCUCCUAAGGAGAAAACUGCGGGUUCGAGUCCCGUACGGCACG | ≤ 0.5
13 | GUUCCGUUGGUGUAAUGGUAACGCGUCUCCCUCCUAAGGAGAAGACUGCGGGUUCGAGCCCCGUACGGAACG | 0.937
14 | GUUCCGUUGGGGUGAUGGUAACGCGUCUCCCUCCUAGGGAGAAAACUGCGGGUUCGAGUCCCAUACGGAACG | 0.55
15 | GUUCCAUUGGCGUAAUGGUUGCGCGUCUCCCUCCUAAGGAGAAGACUGCGGGUUCGAGUCUCGUACGGAACG | ≤ 0.5
16 | GUACCGUUGGCGUAAUGGUAACGGGUCUUCCUCCUGAGGAGAAGACUGCGGGUUCGAGUCCCGUACGGAACG | 0.639
17 | GCUCCGUUGGCGUAAUGGUAACGCGUCUCCCUCCUAAGGAAAAGACUGCGGGUUCGAGUCCUGUACGGAACG | 0.528
18 | GUUCCGUUGGUGUAAUGGUAACGCGUCUCCCUCCUAAGGAGAAGACUGCGGGUUCGCGUUCCGUACCGAACG | 0.589
19 | GUUCCGUUGGCGUAAUGGUUACGCGUCUCCCUCCUAAGGAGACGACUACGGGUUCGAGUCCUGUACGGAACG | 0.787

Row | Variant | yeast fitness
20 | GUUCCGUUGGCGUAAUGGUAACGCGUCUCCCUCCUAAGGGGAAGACUGCGGGUUAGAGUCCCGUACGGAACG | 0.626
21 | GUUCUGUUGGCGUAAUGGGAACGCGUCUCCCUCCUAAGGAGAAGACUGCGGGUUCGAGUCCCGUACAGAACG | 0.649
22 | GUUCCGUUGGCGUAAUGGUAAAGCGUCUCCCUCCUAAGGAGGAGACUGUGGGUUCGAGUCCCGUACGGAACG | ≤ 0.5
23 | GUUCCGUUGGCGUAAUGGUAACGCGUCUGCCUCCUAAGGAGAUGAGUGCGGGUUCGAGUCCAGUACGGAACG | ≤ 0.5
24 | GUUCCGUUGGCGAAAUGGUAACGCGUCACGCUCCUAAGGAGAAGAUUGCGGGUUCCAGUCGCGUACGGAACG | ≤ 0.5
25 | GUUACGUAGGCGUAAUGGUAACGUGUCUCCCUCCUAAGGAGAAGACUGCGGGUUUGAGUCCCGUACGCAACG | ≤ 0.5
26 | GUUCCGUUCGCGUAAUGGUAACGCGUCUCACUCCUAAGGAGAAGACUGCGGGUUCGAGUUCCGUACGGAACG | 0.655
27 | GUUUCGUUAGUGUAAUGGUAACGCGUCUCCCUCAUAAGGAGAAGACUGCGGGUUAGAGUCCCGUCCGGAACG | ≤ 0.5
28 | GUCCCGUUAGCGUAAUGGUAACGCGUCUCCCUCUUAAGGAGAAGACUGCGGGUUCGAGUCCCGUUCGGAACG | ≤ 0.5
29 | GUUCCGUUGGCGUAAUGGUAACGCGUCUCCCCCCUAGGGAGAAGACUGCGGGUUCGAGUCCCGUACGGAACG | 0.819
30 | GUUCCGUUGGCGUAAUGGUAACGGGUCUCCCUCCUAAGGAGAAGACUGCGGGUUCGUAUCCCGUUCGGAACG | ≤ 0.5
31 | GUUCCGUAGGCGUAAUGGUAACGCGUCUCCCUUCUAAGGAGAAGACUGCGGGUUCGAGUCCCGUAAGGAACG | ≤ 0.5
32 | GUUCCGUUGGCGUAAUGCUAACGCGUCUCCCUCCUGAGGAGAAGACUGCGGGUUCGAGUCCCGUACGGAACG | 0.769
33 | GUUCUGUUGGCGUAUUGGUAACGCGUCUUCUUCUUAAGGAGAAGACUGCGGGUUCGAGUCCCGCACGGAACG | ≤ 0.5
34 | GUUUCGUUGGCGUAAUGGUGACGCGUCUCCCUCCUAAGGAGAAGUCUGCGGGUUCGAGUCUGGUACGGCACG | 0.602
35 | GUUCCGUUGGCGUAAUGGUAACGCGUCUCCCUCCUAUGGAGAAGACUCCGGGUUCGAGUCCCGUACGUAACG | 0.57
36 | GUUCCGUUGCCGUAAUGGUAACGCGUCUCCCUCCUAAGGAGAAGCCUGCGGGUUCGAGCCCCGUACGGAACG | ≤ 0.5
37 | GUUCCGUUGGCGUAAUGGUAACGGGUCUCCCUACUAAGGAGAAGACUGCGGGUUCGAGUCCAGUACGGAACG | ≤ 0.5
